Reference: ChEMBL document CHEMBL1212766, “Dose escalation study of the safety, tolerability, and pharmacokinetics of nemonoxacin (TG-873870), a novel potent broad-spectrum nonfluorinated quinolone, in healthy volunteers” (Antimicrob Agents Chemother, 2010)
Converted amounts (≈) assume the structure as drawn.

What was measured:
Homo sapiens [1] = experiment: Toxicity in healthy human assessed as occurrence of pruritus at 25 […], po; assay type: organism-based; parameters: route oral; conditions: in vivo
Streptococcus pneumoniae [2] = experiment: Antimicrobial activity against penicillin-intermediate Streptococcus pneumoniae; assay type: functional
[3] = Renal clearance in healthy human at 50 […], po administered as single dose; assay type: ADME, organism-based, Kidney; parameters: route oral; conditions: in vivo, read-out: CL_renal (converted)
Method in brief: (§1)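 Renal clearance (CL_r) came from noncompartmental analysis of plasma drawn through 96 h and urine collected over fixed intervals to 96 h. Subjects were fasted healthy volunteers, six per dose cohort, given one oral dose with 240 ml water. Plasma and urine were assayed by LC-MS/MS after solid-phase extraction, with urine LLOQ 200 ng/ml. Values are means (SD).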

Homo sapiens [4] = experiment: Toxicity in healthy human assessed as occurrence of oral hypoesthesia at 1000 […], po; assay type: organism-based; parameters: route oral; conditions: in vivo
Staphylococcus aureus [5] = experiment: Ratio of fCmax to MIC90 for methicillin-sensitive Staphylococcus aureus; assay type: functional
Method in brief: (§2)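 Fasted healthy adults got a single oral 500 mg dose with 240 ml water. Plasma was sampled predose to 96 h and assayed by LC-MS/MS (5–5,000 ng/ml). Cmax was read from individual profiles, and AUC0-∞ came from linear trapezoid plus extrapolation. Free fraction was measured by ultrafiltration (30,000 MWCO) of 0.5 and 6 h plasma. Free exposure was divided by the isolate MIC90.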

Homo sapiens [6] = experiment: Toxicity in healthy human assessed as occurrence of pruritus at 1500 […], po; assay type: organism-based; parameters: route oral; conditions: in vivo
Homo sapiens [7] = experiment: Clearance in healthy human at 1000 mg, po administered as single dose; conditions: in vivo
Homo sapiens [8] = experiment: Toxicity in healthy human assessed as occurrence of ear pain at 25 […], po; assay type: organism-based; parameters: route oral; conditions: in vivo
[9] = Tmax in healthy human at 500 mg, po administered as single dose; conditions: in vivo
[10] = Renal clearance in healthy human at 1500 […], po administered as single dose; assay type: ADME, organism-based, Kidney; parameters: route oral; conditions: in vivo, read-out: CL_renal (converted); method in brief: as §1
Homo sapiens [11] = experiment: Toxicity in healthy human assessed as occurrence of nausea at 250 […], po; assay type: organism-based; parameters: route oral; conditions: in vivo
[12] = Renal clearance in healthy human at 500 mg, po administered as single dose; conditions: in vivo, read-out: CL_renal (converted)
Homo sapiens [13] = experiment: Terminal volume of distribution in healthy human at 500 mg, po administered as single dose; conditions: in vivo
Homo sapiens [14] = experiment: Toxicity in healthy human assessed as occurrence of pruritus at 250 […], po; assay type: organism-based; parameters: route oral; conditions: in vivo
[15] = Clearance in healthy human assessed as recovery of unchanged drug in urine at 125 […], po administered as single dose; assay type: ADME, organism-based; parameters: route oral; conditions: read-out: Recovered in urine
Method in brief: (§3)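 Healthy volunteers, six on drug per cohort, fasted 10 h and given one oral dose with 240 ml water, then fasted 4 h more. Urine was pooled over intervals from 0-2 to 72-96 h and stored at about −70°C. Drug was measured by solid-phase extraction and LC-MS/MS (LLOQ 200 ng/ml), giving the percent of dose recovered unchanged. Values are means (SD).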

Homo sapiens [16] = experiment: Toxicity in healthy human assessed as occurrence of ear pain at 125 […], po; assay type: organism-based; parameters: route oral; conditions: in vivo
[17] = Terminal phase elimination half-life in healthy human at 1000 mg, po administered single dose; conditions: in vivo
Homo sapiens [18] = experiment: Toxicity in healthy human assessed as occurrence of headache at 1500 […], po; assay type: organism-based; parameters: route oral; conditions: in vivo
Homo sapiens [19] = experiment: Toxicity in healthy human assessed as occurrence of ear pain at 500 […], po; assay type: organism-based; parameters: route oral; conditions: in vivo
Homo sapiens [20] = experiment: Toxicity in healthy human assessed as occurrence of headache at 500 […], po; assay type: organism-based; parameters: route oral; conditions: in vivo
Staphylococcus aureus [21] = experiment: Ratio of fCmax to MIC90 for methicillin-resistant Staphylococcus aureus; assay type: functional; method in brief: as §2
[22] = Clearance in healthy human assessed as recovery of unchanged drug in urine at 1500 […], po administered as single dose; assay type: ADME, organism-based; parameters: route oral; conditions: read-out: Recovered in urine; method in brief: as §3
[23] = Terminal phase elimination half-life in healthy human at 125 […], po administered single dose; assay type: ADME, organism-based; parameters: route oral; conditions: in vivo
Method in brief: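 After one fasted oral dose (six healthy subjects per cohort), plasma was sampled from 0.5 to 96 h and assayed by LC-MS/MS (LLOQ 5 ng/ml). λz came from least-squares regression on at least the last three log-concentration points, and t1/2 = 0.693/λz. Values are means (SD).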

Homo sapiens [24] = experiment: Toxicity in healthy human assessed as occurrence of oral hypoesthesia at 125 […], po; assay type: organism-based; parameters: route oral; conditions: in vivo
Homo sapiens [25] = experiment: Toxicity in healthy human assessed as occurrence of contact dermatitis at 25 […], po; assay type: organism-based; parameters: route oral; conditions: in vivo
Method in brief: (§4)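 Randomized, double-blind, placebo-controlled single ascending oral doses in healthy volunteers (cohorts of 6 active, 2 placebo; 25–1,500 mg). After a 10-h fast, dose given with 240 ml water; fasting continued 4 h. Subjects were confined to 96 h postdose. AEs were recorded throughout dosing and at follow-up, reported as number and percentage of subjects with events per treatment.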

Homo sapiens [26] = experiment: Toxicity in healthy human assessed as occurrence of erythema at 1000 […], po; assay type: organism-based; parameters: route oral; conditions: in vivo
Streptococcus pneumoniae [27] = experiment: Ratio of fCmax to MIC90 for penicillin-intermediate Streptococcus pneumoniae; assay type: functional; method in brief: as §2
Homo sapiens [28] = experiment: Toxicity in healthy human assessed as occurrence of contact dermatitis at 1500 […], po; assay type: organism-based; parameters: route oral; conditions: in vivo; method in brief: as §4
Staphylococcus aureus [29] = experiment: Antimicrobial activity against methicillin-resistant Staphylococcus aureus; assay type: functional
Homo sapiens [30] = experiment: Toxicity in healthy human assessed as occurrence of ear pain at 1000 […], po; assay type: organism-based; parameters: route oral; conditions: in vivo
[31] = Cmax in healthy human at 250 mg, po administered as single dose; conditions: in vivo
Homo sapiens [32] = experiment: Toxicity in healthy human assessed as occurrence of nausea at 500 […], po; assay type: organism-based; parameters: route oral; conditions: in vivo
Staphylococcus aureus [33] = experiment: Ratio of fAUC to MIC90 for methicillin-resistant Staphylococcus aureus; assay type: functional; method in brief: as §2
Homo sapiens [34] = experiment: AUC (0 to infinity) in healthy human at 1000 mg, po administered as single dose; conditions: in vivo
Homo sapiens [35] = experiment: Clearance in healthy human at 500 mg, po administered as single dose; conditions: in vivo
Homo sapiens [36] = experiment: Toxicity in healthy human assessed as occurrence of headache at 25 […], po; assay type: organism-based; parameters: route oral; conditions: in vivo
[37] = Clearance in healthy human assessed as recovery of unchanged drug in urine at 1000 […], po administered as single dose; assay type: ADME, organism-based; parameters: route oral; conditions: read-out: Recovered in urine; method in brief: as §3
Streptococcus pneumoniae [38] = experiment: Ratio of fAUC to MIC90 for penicillin-intermediate Streptococcus pneumoniae; assay type: functional; method in brief: as §2
[39] = Clearance in healthy human assessed as recovery of unchanged drug in urine at 250 […], po administered as single dose; assay type: ADME, organism-based; parameters: route oral; conditions: read-out: Recovered in urine; method in brief: as §3
Homo sapiens [40] = experiment: Toxicity in healthy human assessed as occurrence of nausea at 50 […], po; assay type: organism-based; parameters: route oral; conditions: in vivo
Streptococcus pneumoniae [41] = experiment: Ratio of fCmax to MIC90 for penicillin-resistant Streptococcus pneumoniae; assay type: functional; method in brief: as §2
Homo sapiens [42] = experiment: Toxicity in healthy human assessed as occurrence of pruritus at 125 […], po; assay type: organism-based; parameters: route oral; conditions: in vivo
Homo sapiens [43] = experiment: Toxicity in healthy human assessed as occurrence of nausea at 125 […], po; assay type: organism-based; parameters: route oral; conditions: in vivo

With `COc1c(N2C[C@@H](C)C[C@H](N)C2)ccc2c(=O)c(C(=O)O)cn(C3CC3)c12` [NEMONOXACIN] as the compound, how does the Activity (Homo sapiens [1]) read?
The Activity was 0%.

And the MIC90 (Streptococcus pneumoniae [2])?
The MIC90 was 0.015 µg/mL (≈ 0.0404 µM).

What about the CL renal [3] of the same compound?
Its CL renal is 2 mL/min/kg.

What about the Activity (Homo sapiens [4]) of the same compound?
Its Activity is 17%.

What about the Ratio (Staphylococcus aureus [5]) of the same compound?
The Ratio was 24.

What about the Activity (Homo sapiens [6]) of the same compound?
Its Activity is 50%.

What about the CL (Homo sapiens [7]) of the same compound?
The CL was 0.22 L/h/kg.

What about the Activity (Homo sapiens [8]) of the same compound?
The Activity was 0%.

What about the Tmax [9] of the same compound?
Its Tmax is 2 h.

And the CL renal [10]?
The CL renal was 1.15 mL/min/kg.

What about the Activity (Homo sapiens [11]) of the same compound?
Its Activity is 0%.

What about the CL renal [12] of the same compound?
The CL renal was 1.13 mL/min/kg.

And the Vbeta (Homo sapiens [13])?
Its Vbeta is 4.25 L/kg.

What about the Activity (Homo sapiens [14]) of the same compound?
Its Activity is 0%.

And the dose excreted [15]?
The dose excreted was 38.3%.

What about the Activity (Homo sapiens [16]) of the same compound?
The Activity was 0%.

What about the half-life [17] of the same compound?
Its half-life is 985 min.

And the Activity (Homo sapiens [18])?
The Activity was 17%.

What about the Activity (Homo sapiens [19]) of the same compound?
Its Activity is 0%.

What about the Activity (Homo sapiens [20]) of the same compound?
The Activity was 0%.

What about the Ratio (Staphylococcus aureus [21]) of the same compound?
The Ratio was 48.

What about the dose excreted [22] of the same compound?
The dose excreted was 37.6%.

And the half-life [23]?
The half-life was 668 min.

And the Activity (Homo sapiens [24])?
The Activity was 0%.

And the Activity (Homo sapiens [25])?
The Activity was 50%.

And the Activity (Homo sapiens [26])?
The Activity was 17%.

And the Ratio (Streptococcus pneumoniae [27])?
Its Ratio is 191.

What about the Activity (Homo sapiens [28]) of the same compound?
The Activity was 0%.

And the MIC90 (Staphylococcus aureus [29])?
Its MIC90 is 0.06 µg/mL (≈ 0.162 µM).

What about the Activity (Homo sapiens [30]) of the same compound?
Its Activity is 0%.

What about the Cmax [31] of the same compound?
The Cmax was 2400 ng/mL.

What about the Activity (Homo sapiens [32]) of the same compound?
Its Activity is 0%.

What about the Ratio (Staphylococcus aureus [33]) of the same compound?
The Ratio was 453.

And the AUC (Homo sapiens [34])?
The AUC was 63.31 µg·h/mL.

What about the CL (Homo sapiens [35]) of the same compound?
The CL was 0.2 L/h/kg.

What about the Activity (Homo sapiens [36]) of the same compound?
The Activity was 0%.

What about the dose excreted [37] of the same compound?
Its dose excreted is 36.5%.

What about the Ratio (Streptococcus pneumoniae [38]) of the same compound?
The Ratio was 1812.

And the dose excreted [39]?
The dose excreted was 44.9%.

What about the Activity (Homo sapiens [40]) of the same compound?
Its Activity is 0%.

And the Ratio (Streptococcus pneumoniae [41])?
Its Ratio is 95.

What about the Activity (Homo sapiens [42]) of the same compound?
Its Activity is 0%.

What about the Activity (Homo sapiens [43]) of the same compound?
The Activity was 0%.
